Results as given in ChEMBL document CHEMBL1926680, “The de-guanidinylated derivative of peramivir remains a potent inhibitor of influenza neuraminidase” (Bioorg Med Chem Lett, 2011).
Active and inactive are the calls of the source. The rule behind the calls is not given here.

Columns and labels:
[1] = molecular target: Neuraminidase (Influenza A virus, UniProt B4URF0); assay: Inhibition of influenza A virus neuraminidase
[2] = molecular target: Neuraminidase (Influenza A virus (strain A/Brevig Mission/1/1918 H1N1) (Influenza Avirus (strain A/South Carolina/1/1918 H1N1)), UniProt Q9IGQ6); assay: Inhibition of Influenza A virus (A/Brevig Mission/1/1918(H1N1)) recombinant soluble neuraminidase using 2'-4(methylumbelliferyl)-alpha-D-N-acetylneuraminic acid substrate by fluorimetric assay
Summary of the method: (§1)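 Recombinant soluble neuraminidase (400 ng/mL final) in 50 mM Tris, 5 mM CaCl2, 200 mM NaCl, pH 7.5, was mixed with a range of inhibitor concentrations and 2'-4-methylumbelliferyl substrate (200 µM final, 1.5% total DMSO). Fluorescence (ex 365 nm, em 445 nm) was followed over 5 min, and IC50 was taken from the full dose–response curve.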

[3] = system: Influenza A virus; assay: Antiviral activity against NP40-inactivated Influenza A virus (A/Brisbane/59/2007(H1N1)) preincubated with virus for 10 mins by viral hemagglutinination titter assay; type: functional, organism-based
Summary of the method: (§2)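 Inhibitor dilutions were incubated for 10 min at room temperature with 0.2% NP40-inactivated virus, diluted to match the activity of 1000 ng/mL recombinant enzyme stock. The 4-methylumbelliferyl sialic acid substrate was then added in Tris/CaCl2/NaCl buffer, pH 7.5. Neuraminidase activity was read fluorimetrically (ex 365, em 445 nm), and IC50 was taken from the dose–response curve.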

[4] = molecular target: Neuraminidase (Influenza A virus (strain A/Brevig Mission/1/1918 H1N1) (Influenza Avirus (strain A/South Carolina/1/1918 H1N1))) (UniProt Q9IGQ6); assay: Inhibition of Influenza A virus (A/Brevig Mission/1/1918(H1N1)) recombinant neuraminidase by dose responsive study; summary of the method: as §1
[5] = system: Influenza A virus; assay: Antiviral activity against NP40-inactivated Influenza A virus (A/Brisbane/59/2007(H1N1)) preincubated with virus for 2 hrs by viral hemagglutinination titter assay; type: functional, organism-based
Summary of the method: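 The virus assay used 0.2% NP40-inactivated virus, diluted to match the activity of 1000 ng/mL recombinant enzyme stock, with inhibitor preincubation lengthened to 2 h at room temperature before the 4-methylumbelliferyl substrate was added. Reaction was in pH 7.5 Tris/CaCl2/NaCl buffer, with fluorescence read at ex 365/em 445 nm. IC50 came from dose–response.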

[6] = molecular target: Neuraminidase (Influenza A virus (strain A/Brevig Mission/1/1918 H1N1) (Influenza Avirus (strain A/South Carolina/1/1918 H1N1))) (UniProt Q9IGQ6); assay: Competitive inhibition of Influenza A virus (A/Brevig Mission/1/1918(H1N1)) recombinant soluble neuraminidase at 3.75 to 15 nM using 2'-4(methylumbelliferyl)-alpha-D-N-acetylneuraminic acid substrate by fluorimetric based Lineweaver-Burk plot analysis
Summary of the method: (§3)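 For kinetics, substrate working solution was serially diluted in assay buffer (50 mM Tris, 5 mM CaCl2, 200 mM NaCl, pH 7.5) containing 4% DMSO. Recombinant soluble neuraminidase reaction progress was followed fluorimetrically (ex 365, em 445 nm) for 10 min at several substrate and inhibitor concentrations to derive Ki.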

[7] = molecular target: Neuraminidase (Influenza A virus (strain A/Brevig Mission/1/1918 H1N1) (Influenza Avirus (strain A/South Carolina/1/1918 H1N1))) (UniProt Q9IGQ6); assay: Competitive inhibition of Influenza A virus (A/Brevig Mission/1/1918(H1N1)) recombinant soluble neuraminidase at 3.75 to 15 nM using 2'-4(methylumbelliferyl)-alpha-D-N-acetylneuraminic acid substrate by fluorimetric based Michaelis-Menten equation analysis; summary of the method: as §3
[8] = molecular target: Neuraminidase (Influenza A virus) (UniProt B4URF0); assay: Inhibition of NP40-inactivated Influenza A virus (A/Brisbane/59/2007(H1N1)) neuraminidase after 10 mins by dose responsive study; summary of the method: as §2
[9] = molecular target: Neuraminidase (Influenza A virus (strain A/Brevig Mission/1/1918 H1N1) (Influenza Avirus (strain A/South Carolina/1/1918 H1N1))) (UniProt Q9IGQ6); assay: Competitive inhibition of Influenza A virus (A/Brevig Mission/1/1918(H1N1)) recombinant soluble neuraminidase at 0.7 to 3 nM using 2'-4(methylumbelliferyl)-alpha-D-N-acetylneuraminic acid substrate by fluorimetric based Lineweaver-Burk plot analysis
Summary of the method: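 Recombinant soluble neuraminidase (1000 ng/mL stock, 400 ng/mL in well) in 50 mM Tris pH 7.5, 200 mM NaCl, 5 mM CaCl2. The 4-methylumbelliferyl sialic acid substrate working solution was serially diluted in buffer with 4% DMSO. Reaction progress was read by fluorescence (ex 365, em 445 nm) over 10 min across several substrate and inhibitor concentrations. Substrate-only controls were run.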

[10] = molecular target: Neuraminidase (Influenza A virus (strain A/Brevig Mission/1/1918 H1N1) (Influenza Avirus (strain A/South Carolina/1/1918 H1N1))) (UniProt Q9IGQ6); assay: Competitive inhibition of Influenza A virus (A/Brevig Mission/1/1918(H1N1)) recombinant soluble neuraminidase at 0.7 to 3 nM using 2'-4(methylumbelliferyl)-alpha-D-N-acetylneuraminic acid substrate by fluorimetric based Michaelis-Menten equation analysis; summary of the method: as §3

Sequence of Neuraminidase (Influenza A virus (strain A/Brevig Mission/1/1918 H1N1) (Influenza Avirus (strain A/South Carolina/1/1918 H1N1))) (Q9IGQ6 whole entry): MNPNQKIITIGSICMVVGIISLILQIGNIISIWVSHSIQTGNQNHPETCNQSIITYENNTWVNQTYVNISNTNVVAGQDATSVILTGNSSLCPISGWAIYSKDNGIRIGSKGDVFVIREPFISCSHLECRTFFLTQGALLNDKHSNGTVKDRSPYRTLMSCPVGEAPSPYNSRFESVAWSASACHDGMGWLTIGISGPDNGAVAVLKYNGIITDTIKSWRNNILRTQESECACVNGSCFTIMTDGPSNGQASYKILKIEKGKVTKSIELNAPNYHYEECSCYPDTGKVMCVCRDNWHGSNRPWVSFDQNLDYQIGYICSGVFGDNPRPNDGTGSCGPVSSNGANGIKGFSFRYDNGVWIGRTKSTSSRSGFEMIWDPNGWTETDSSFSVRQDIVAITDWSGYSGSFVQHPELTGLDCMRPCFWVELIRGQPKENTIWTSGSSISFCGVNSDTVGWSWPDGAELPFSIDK
Sequence of Neuraminidase (Influenza A virus (strain A/Brevig Mission/1/1918 H1N1) (Influenza Avirus (strain A/South Carolina/1/1918 H1N1)), UniProt Q9IGQ6) (Q9IGQ6 whole entry): as above
Sequence of Neuraminidase (B4URF0 whole entry): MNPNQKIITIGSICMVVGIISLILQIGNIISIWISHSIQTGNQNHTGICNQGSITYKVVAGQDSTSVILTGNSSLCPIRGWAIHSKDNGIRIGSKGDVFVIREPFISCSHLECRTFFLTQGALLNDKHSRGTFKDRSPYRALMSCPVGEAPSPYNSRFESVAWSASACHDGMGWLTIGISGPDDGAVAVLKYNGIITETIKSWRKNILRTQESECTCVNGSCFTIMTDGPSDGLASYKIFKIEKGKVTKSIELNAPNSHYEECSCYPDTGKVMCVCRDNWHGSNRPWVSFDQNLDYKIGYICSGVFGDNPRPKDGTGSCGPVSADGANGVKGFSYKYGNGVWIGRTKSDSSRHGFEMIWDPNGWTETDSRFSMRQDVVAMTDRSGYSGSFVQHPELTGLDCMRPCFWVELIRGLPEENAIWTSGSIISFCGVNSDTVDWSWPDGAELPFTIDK
Sequence of Neuraminidase (Influenza A virus) (B4URF0 as listed by the source): as the sequence (B4URF0 whole entry) above

SMILES | IC50 [1] | IC50 [2] | IC50 [3] | inhibition [4] | Ki [2] | inhibition [8] | further results
CCOC(=O)C1=C[C@@H](OC(CC)CC)[C@H](NC(C)=O)[C@@H](N)C1 [OSELTAMIVIR] | 0.001 µM |  |  |  |  |  | 
CCOC(=O)C1=C[C@@H](OC(CC)CC)[C@H](NC(C)=O)[C@@H](NC(=N)N)C1 | 0.0005 µM |  |  |  |  |  | 
N=C(N)N[C@H]1CC[C@@](O)(C(=O)O)C1 |  | 4000 µM |  |  |  |  | 
CCC(CC)[C@H](NC(C)=O)[C@@H]1[C@H](O)[C@@H](C(=O)O)C[C@H]1N |  | 0.0177 µM | 0.0073 µM | Dose-dependent effect | 0.0075 µM | Dose-dependent effect | IC50 [5]: 0.0022 µM; inhibition [6]: Active; inhibition [7]: Active
N[C@H]1CC[C@@](O)(C(=O)O)C1 |  | 37000 µM |  |  |  |  | 
CCC(CC)[C@H](NC(C)=O)[C@@H]1[C@H](O)[C@@H](C(=O)O)C[C@H]1NC(=N)N [PERAMIVIR ANHYDROUS] |  | 0.0034 µM | 0.00086 µM | Dose-dependent effect | 0.00083 µM | Dose-dependent effect | inhibition [9]: Active; inhibition [10]: Active
